# Experimental data: PMC10249145 (Cardiovascular & hematological agents in medicinal chemistry, 2023)
# Where a name gives a salt, the structure may show the parent alone.
# Tests used:
# human plasma [1] = conditions: normal human plasma, positive controls; cited from earlier work
# human plasma [2] = conditions: normal human plasma, positive controls; cited from earlier work; remark: listed apart in the source
# FVIIa/tissue factor [3] = assay: Inhibition of FVIIa/tissue factor, chromogenic substrate hydrolysis assay; format: biochemical, human; conditions: ratio of IC50 values
# Procedure, shortened: (§1)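 FVIIa/tissue factor: enzyme about 8 nM with Spectrozyme VIIa at 1000 μM in-well, chosen from KM. Buffer was pH 7.4 Tris-HCl with NaCl, 2.5 mM CaCl2, 0.1% PEG8000 and 0.02% Tween80. Residual chromogenic activity was measured at several test compound concentrations, and a logistic fit gave IC50 where inhibition was concentration-dependent.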
# FVIIa/tissue factor [4] = target: T1, FVIIa/tissue factor (Homo sapiens, UniProt P08709); assay: as above; format: biochemical
# T1 sequence (P08709 61-466): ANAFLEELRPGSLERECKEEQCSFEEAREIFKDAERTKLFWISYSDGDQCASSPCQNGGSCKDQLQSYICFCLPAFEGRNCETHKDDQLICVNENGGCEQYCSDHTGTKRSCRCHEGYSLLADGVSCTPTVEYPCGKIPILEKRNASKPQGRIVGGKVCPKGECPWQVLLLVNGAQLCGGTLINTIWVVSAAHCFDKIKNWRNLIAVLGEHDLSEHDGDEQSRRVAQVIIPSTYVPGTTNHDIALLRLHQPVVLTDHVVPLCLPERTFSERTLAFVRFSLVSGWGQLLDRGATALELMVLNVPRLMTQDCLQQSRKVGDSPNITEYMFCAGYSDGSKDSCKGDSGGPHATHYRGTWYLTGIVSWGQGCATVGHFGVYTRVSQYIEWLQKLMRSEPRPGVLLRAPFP
# Procedure, shortened: as §1
# human plasma [5] = assay: Activated partial thromboplastin time; format: biochemical; conditions: normal human plasma, ellagic acid APTT reagent
# Procedure, shortened: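 Citrated pooled normal human plasma was mixed with test compound (solutions of 0–983 μM as added) and prewarmed ellagic acid APTT reagent (0.2%). After 4 min at 37 °C, clotting was started with prewarmed 25 mM CaCl2 and the clotting time was read on a fibrometer. The concentration giving a 1.5-fold increase in APTT was derived. Values are means of three experiments.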
# human FXIIa [6] = target: T2, human FXIIa (Homo sapiens, UniProt P00748); assay: Affinity to human FXIIa by intrinsic tryptophan fluorescence spectroscopy; format: binding
# T2 sequence (P00748 20-615): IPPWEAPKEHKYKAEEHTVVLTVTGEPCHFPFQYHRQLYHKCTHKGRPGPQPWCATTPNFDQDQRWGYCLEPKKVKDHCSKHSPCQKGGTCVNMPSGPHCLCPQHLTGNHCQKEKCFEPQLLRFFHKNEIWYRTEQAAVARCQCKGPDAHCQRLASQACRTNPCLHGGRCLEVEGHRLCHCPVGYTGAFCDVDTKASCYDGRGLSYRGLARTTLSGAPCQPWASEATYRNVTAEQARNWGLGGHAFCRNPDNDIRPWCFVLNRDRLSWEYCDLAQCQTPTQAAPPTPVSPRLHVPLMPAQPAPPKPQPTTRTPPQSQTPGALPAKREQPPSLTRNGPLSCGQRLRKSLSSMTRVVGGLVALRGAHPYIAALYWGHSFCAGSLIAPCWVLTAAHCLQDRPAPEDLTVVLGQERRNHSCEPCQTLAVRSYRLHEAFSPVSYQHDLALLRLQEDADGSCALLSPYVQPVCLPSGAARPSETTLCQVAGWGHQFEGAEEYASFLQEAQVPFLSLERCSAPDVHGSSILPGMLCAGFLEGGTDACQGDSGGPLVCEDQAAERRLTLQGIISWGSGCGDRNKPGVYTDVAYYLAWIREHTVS
# Procedure, shortened: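 Test compound (100 μM) was titrated into human FXIIa (350 nM) in 50 mM Tris-HCl pH 7.4 with 150 mM NaCl and 0.1% PEG8000 at 37 °C. Intrinsic tryptophan fluorescence was read at λem 348 nm (λex 280 nm). The fluorescence change was fitted to a quadratic equilibrium binding equation to give Kd.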
# human plasmin [7] = assay: Inhibition of plasmin, chromogenic substrate hydrolysis assay; format: biochemical; conditions: ratio of IC50 values
# Procedure, shortened: (§2)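 Human plasmin at about 20 nM with Spectrozyme PL at 50 μM in-well (set from KM), in pH 7.4 Tris-HCl with NaCl, 2.5 mM CaCl2, 0.1% PEG8000 and 0.02% Tween80. Residual activity was measured at several test compound concentrations, and a logistic fit gave IC50, efficacy and Hill slope.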
# human plasmin [8] = target: human plasmin (Homo sapiens, UniProt P00747); assay: as above; format: biochemical
# Procedure, shortened: as §2
# bovine trypsin = target: T3, bovine trypsin (Bos taurus, UniProt P00760); assay: Inhibition of trypsin, chromogenic substrate hydrolysis assay; format: biochemical
# T3 sequence (P00760 24-246): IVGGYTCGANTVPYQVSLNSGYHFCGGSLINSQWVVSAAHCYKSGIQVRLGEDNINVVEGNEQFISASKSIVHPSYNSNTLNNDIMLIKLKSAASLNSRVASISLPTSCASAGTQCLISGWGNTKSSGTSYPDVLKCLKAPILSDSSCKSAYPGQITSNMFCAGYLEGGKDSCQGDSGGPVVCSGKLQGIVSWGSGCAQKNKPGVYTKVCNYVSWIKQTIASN
# Procedure, shortened: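 Bovine trypsin at 500 ng/mL with S-2222 at 650 μM in-well (substrate level from KM), in pH 7.4 Tris-HCl containing NaCl, CaCl2, PEG8000 and Tween80. Residual activity was measured at several test compound concentrations, with logistic fitting for IC50 where inhibition was concentration-dependent.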
# human FXIIa [9] = target: T2, human FXIIa; assay: Direct inhibition of human FXIIa, chromogenic substrate hydrolysis assay; format: biochemical
# Procedure, shortened: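 Human FXIIa (stock 200 nM) was preincubated for 5 min with test compound or vehicle in Tris-HCl pH 7.4 with NaCl, 2.5 mM CaCl2, 0.1% PEG8000 and 0.02% Tween80 at 37 °C. Spectrozyme FXIIa (stock 5 mM) was then added. Twelve in-well concentrations (500–0.0025 μM) were tested. Residual activity was taken from the initial A405 rate, and a logistic fit gave IC50, efficacy and Hill slope (±1 S.E.).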
# FXa [10] = target: FXa (Homo sapiens, UniProt P00742, DEL180-234); assay: Inhibition of FXa, chromogenic substrate hydrolysis assay; format: biochemical
# Procedure, shortened: (§3)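 In-well FXa was about 1.09 nM with Spectrozyme FXa at 125 μM (from KM), in pH 7.4 Tris-HCl containing NaCl, 2.5 mM CaCl2, 0.1% PEG8000 and 0.02% Tween80. Several test compound concentrations were used; residual activity was fitted with a logistic equation for IC50 where inhibition was concentration-dependent.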
# FXa [11] = assay: as above; format: biochemical, human; conditions: ratio of IC50 values
# Procedure, shortened: as §3
# FIXa [12] = target: FIXa (Homo sapiens, UniProt P00740, DEL192-226); assay: Inhibition of FIXa, chromogenic substrate hydrolysis assay; format: biochemical
# Procedure, shortened: (§4)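 FIXa assay: about 89 nM enzyme and 850 μM Spectrozyme FIXa (in-well, level set from KM), in pH 7.4 Tris-HCl with NaCl, CaCl2, PEG8000 and Tween80. Residual activity was measured at several test compound concentrations and fitted with a logistic equation for IC50 where inhibition was concentration-dependent.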
# FIXa [13] = assay: as above; format: biochemical, human; conditions: ratio of IC50 values
# Procedure, shortened: as §4
# human FXIIa [14] = target: T2, human FXIIa; assay: Inhibition of FXIIa-mediated activation of FXI to FXIa; format: biochemical
# Procedure, shortened: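 Zymogen FXI (4 μM as added), human FXIIa (200 nM as added) and test compound (1000–0.32 μM as added) were combined in Tris-HCl pH 7.4 at 37 °C. After 5 min, S-2366 (stock 6.9 mM) was added. The FXIa generated was measured as the initial A405 rate. A logistic fit of relative residual activity gave IC50 and efficacy.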
# thrombin [15] = target: thrombin (Homo sapiens, UniProt P00734); assay: Inhibition of thrombin, chromogenic substrate hydrolysis assay; format: biochemical
# Procedure, shortened: (§5)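 Thrombin at about 6 nM with Spectrozyme TH at 50 μM (in-well), in pH 7.4 Tris-HCl buffer with NaCl, CaCl2, PEG8000 and Tween80. Substrate level was set from its KM. Residual activity was measured across several test compound concentrations, and a logistic fit of concentration-dependent inhibition gave IC50, efficacy and Hill slope.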
# thrombin [16] = assay: as above; format: biochemical, human; conditions: ratio of IC50 values
# Procedure, shortened: as §5
# FXIa [17] = target: FXIa (Homo sapiens, UniProt P03951); assay: Inhibition of FXIa, chromogenic substrate hydrolysis assay; format: biochemical
# Procedure, shortened: (§6)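 Human FXIa activity was measured with chromogenic substrate S-2366 in pH 7.4 Tris-HCl with NaCl, 2.5 mM CaCl2, 0.1% PEG8000 and 0.02% Tween80. Residual activity was measured at several test compound concentrations, and a logistic fit gave IC50, efficacy and Hill slope.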
# FXIa [18] = assay: as above; format: biochemical, human; conditions: ratio of IC50 values
# Procedure, shortened: as §6
# bovine α-chymotrypsin [19] = target: bovine α-chymotrypsin (Bos taurus, UniProt P00766, DEL14-15/DEL147-148); assay: Inhibition of chymotrypsin, chromogenic substrate hydrolysis assay; format: biochemical
# Procedure, shortened: (§7)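 Bovine α-chymotrypsin at 500 ng/mL with N-succinyl-Ala-Ala-Pro-Phe-p-nitroanilide at 910 μM in-well (from KM), in pH 7.4 Tris-HCl with NaCl, CaCl2, PEG8000 and Tween80. Residual activity was measured over several test compound concentrations, with logistic fitting for IC50 where inhibition was concentration-dependent.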
# bovine α-chymotrypsin [20] = assay: as above; format: biochemical; conditions: ratio of IC50 values
# Procedure, shortened: as §7
# human plasma kallikrein [21] = target: human plasma kallikrein (Homo sapiens, UniProt P03952); assay: Inhibition of plasma kallikrein, chromogenic substrate hydrolysis assay; format: biochemical
# Procedure, shortened: (§8)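 Human plasma kallikrein was used at about 3 nM with Spectrozyme PK at 100 μM (in-well, set from KM), in pH 7.4 Tris-HCl with NaCl, CaCl2, PEG8000 and Tween80. Residual activity was measured at several test compound concentrations; IC50 was fitted by logistic equation where inhibition was concentration-dependent.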
# human plasma kallikrein [22] = assay: as above; format: biochemical; conditions: ratio of IC50 values
# Procedure, shortened: as §8
# human plasma [23] = assay: Prothrombin time; format: biochemical; conditions: normal human plasma; highest concentration tested about 980 μM
# Procedure, shortened: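 Thromboplastin-D was reconstituted in distilled water and warmed to 37 °C. Citrated pooled normal human plasma was incubated with test compound (solutions of 0–983 μM as added) for 30 s at 37 °C. Clotting was started by adding the prewarmed thromboplastin-D and the clotting time was read on a fibrometer. The concentration giving a 1.5-fold increase in PT was derived. Values are means of three experiments.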
# [24] = human FXIIa, pH 7.4, 37 °C, ± 1 S.E.
# FXIa (Homo sapiens, UniProt P03951), sequence (P03951 19-625): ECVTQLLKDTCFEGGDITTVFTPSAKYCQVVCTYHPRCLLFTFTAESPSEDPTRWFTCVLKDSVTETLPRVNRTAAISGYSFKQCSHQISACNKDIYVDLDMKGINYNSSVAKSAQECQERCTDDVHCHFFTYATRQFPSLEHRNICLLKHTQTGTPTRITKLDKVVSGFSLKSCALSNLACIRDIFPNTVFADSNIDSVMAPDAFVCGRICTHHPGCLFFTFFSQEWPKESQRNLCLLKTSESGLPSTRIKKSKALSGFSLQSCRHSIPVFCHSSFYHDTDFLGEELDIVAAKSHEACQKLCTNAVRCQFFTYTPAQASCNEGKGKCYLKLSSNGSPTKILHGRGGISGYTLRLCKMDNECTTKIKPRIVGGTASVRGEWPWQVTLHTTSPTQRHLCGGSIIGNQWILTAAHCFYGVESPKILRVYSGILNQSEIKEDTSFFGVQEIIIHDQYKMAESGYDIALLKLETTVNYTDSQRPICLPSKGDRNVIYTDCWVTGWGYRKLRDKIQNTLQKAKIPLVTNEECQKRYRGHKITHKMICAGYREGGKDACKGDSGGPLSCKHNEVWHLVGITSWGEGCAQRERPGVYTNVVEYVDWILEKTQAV
# human plasmin (Homo sapiens, UniProt P00747), sequence (P00747 97-810): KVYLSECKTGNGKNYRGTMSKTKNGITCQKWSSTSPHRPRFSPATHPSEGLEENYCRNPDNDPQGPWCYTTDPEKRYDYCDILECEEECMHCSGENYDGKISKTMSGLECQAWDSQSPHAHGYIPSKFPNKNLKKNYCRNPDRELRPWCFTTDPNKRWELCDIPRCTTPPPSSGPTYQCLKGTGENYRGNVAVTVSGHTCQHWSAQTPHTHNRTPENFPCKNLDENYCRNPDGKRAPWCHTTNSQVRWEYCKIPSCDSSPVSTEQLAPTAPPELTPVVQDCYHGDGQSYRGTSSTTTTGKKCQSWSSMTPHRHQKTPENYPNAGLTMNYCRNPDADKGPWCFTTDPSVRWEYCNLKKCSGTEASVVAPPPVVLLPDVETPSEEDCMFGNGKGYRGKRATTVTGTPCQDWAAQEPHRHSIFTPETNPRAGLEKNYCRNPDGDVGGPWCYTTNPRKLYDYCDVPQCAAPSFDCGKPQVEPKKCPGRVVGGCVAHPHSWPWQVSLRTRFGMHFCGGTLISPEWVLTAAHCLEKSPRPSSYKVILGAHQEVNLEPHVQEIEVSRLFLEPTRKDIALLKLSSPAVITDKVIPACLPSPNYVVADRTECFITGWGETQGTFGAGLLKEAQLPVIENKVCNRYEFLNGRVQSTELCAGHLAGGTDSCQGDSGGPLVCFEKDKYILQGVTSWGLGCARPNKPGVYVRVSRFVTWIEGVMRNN
# human plasma kallikrein (Homo sapiens, UniProt P03952), sequence (P03952 20-638): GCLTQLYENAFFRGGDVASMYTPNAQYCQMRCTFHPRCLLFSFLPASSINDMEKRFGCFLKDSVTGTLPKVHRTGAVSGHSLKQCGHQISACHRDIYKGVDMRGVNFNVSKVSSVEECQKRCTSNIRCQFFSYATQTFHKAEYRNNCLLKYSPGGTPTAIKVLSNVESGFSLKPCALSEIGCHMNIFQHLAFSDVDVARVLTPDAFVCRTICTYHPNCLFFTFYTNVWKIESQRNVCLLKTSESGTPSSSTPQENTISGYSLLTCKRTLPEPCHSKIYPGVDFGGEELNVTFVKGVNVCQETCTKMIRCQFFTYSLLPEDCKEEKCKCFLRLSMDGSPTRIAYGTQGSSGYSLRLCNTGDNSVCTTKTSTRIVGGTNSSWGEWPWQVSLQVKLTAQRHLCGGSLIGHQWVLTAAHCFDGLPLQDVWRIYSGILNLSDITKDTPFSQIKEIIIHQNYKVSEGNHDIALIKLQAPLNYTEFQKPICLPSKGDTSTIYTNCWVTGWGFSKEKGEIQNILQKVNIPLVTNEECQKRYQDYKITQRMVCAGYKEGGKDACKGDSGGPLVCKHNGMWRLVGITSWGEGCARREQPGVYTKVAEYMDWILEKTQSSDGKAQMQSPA
smiles,measurement,setting,value
CC1CNc2c(cccc2S(=O)(=O)N[C@@H](CCCNC(=N)N)C(=O)N2CC[C@@H](C)C[C@@H]2C(=O)O)C1 (stereo partly drawn) [Argatroban HCl],APTT (EC×1.5),human plasma [1],~0.19 μM^b
same,PT (EC×1.5),human plasma [2],~0.13 µM
"COC(=O)c1nc(N)n(C(=O)c2ccc(C(C)(C)C)cc2)n1 [Inhibitor 1, Methyl 5-amino-1-(4-(tert-butyl)benzoyl)-1H-1,2,4-triazole-3-carboxylate]",selectivity to FXIIa over FVIIa/TF,FVIIa/tissue factor [3],at least 4545 fold
same,IC50,FVIIa/tissue factor [4],> 1000 µM
same,"APTT (EC×1.5), concentration required to increase APTT by 1.5-fold",human plasma [5],~340 µM
same,"APTT (EC×1.5), concentration required to increase APTT by 1.5-fold",human plasma [5]; listed as 1,~ 340 μM
same,Kd,human FXIIa [6],0.98 ± 0.13 µM
same,selectivity index to human FXIIa over plasmin,human plasmin [7],756 fold
same,IC50,human plasmin [8],83.2 ± 37 µM
same,DeltaY (efficacy of inhibition),human plasmin [8]; Plasmin,25 ± 12%
same,HS (Hill slope),human plasmin [8]; Plasmin,1.4 ± 1.6
same,IC50,bovine trypsin,> 1000 µM
same,selectivity to FXIIa over trypsin,bovine trypsin; ratio of IC50 values,at least 4545 fold
same,HS (Hill slope),human FXIIa [9]; [24],1.7 ± 0.4
same,IC50,FXa [10],> 577 µM
same,selectivity to FXIIa over FXa,FXa [11],at least 4545 fold
same,IC50,FIXa [12],> 1000 µM
same,selectivity to FXIIa over FIXa,FIXa [13],at least 4545 fold
same,IC50,human FXIIa [14],~2 µM
same,efficacy of FXIIa inhibition using the macromolecule substrate FXI,"human FXIIa [14]; residual FXIa activity by S-2366, pH 7.4, 37 °C",~ 41%
same,IC50,thrombin [15],235 ± 52.5 µM
same,DeltaY (efficacy of inhibition),thrombin [15]; Thrombin,106 ± 7%
same,HS (Hill slope),thrombin [15]; Thrombin,0.4 ± 0.1
same,selectivity index to human FXIIa over thrombin,thrombin [16],2137 fold
same,IC50,FXIa [17],16.8 ± 6.7 µM
same,DeltaY (efficacy of inhibition),FXIa [17]; FXIa,32 ± 11%
same,HS (Hill slope),FXIa [17]; FXIa,1.9 ± 2.8
same,selectivity index to human FXIIa over FXIa,FXIa [18],153 fold
same,IC50,bovine α-chymotrypsin [19],> 1000 µM
same,selectivity to FXIIa over α-chymotrypsin,bovine α-chymotrypsin [20],at least 4545 fold
same,IC50,human plasma kallikrein [21],> 500 µM
same,selectivity to FXIIa over plasma kallikrein,human plasma kallikrein [22],at least 4545 fold
same,"PT (EC×1.5), concentration required to increase PT by 1.5-fold",human plasma [23],not significantly affected
"COC(=O)c1nc(N)n(C(=O)c2ccccc2)n1 [Inhibitor 2, Methyl 5-amino-1-benzoyl-1H-1,2,4-triazole-3-carboxylate]",decrease in the inhibition potency,human FXIIa [9]; FXIIa IC50 relative to inhibitor 1,~ 2.2 fold
same,DeltaY (efficacy of inhibition),human FXIIa [9]; [24],92.2 ± 3.1%
same,HS (Hill slope),human FXIIa [9]; [24],1.09 ± 0.14
